Compound activity as filed in PubChem BioAssay.
This is a sample that favours compounds with a hit; in the whole collection about 1.9% have one here.
SUMO1-SIM PPI = modulators of human SUMO1-mediated protein-protein interactions | P63165 | SUMO1 binding to a labelled peptide, TR-FRET, 1 h | inhibition, % at 20 µM | actives 0.33% (n = 360,000) | AID 602429; in the data active = inhibition above about 37%
Target sequence (P63165 whole entry, looked up): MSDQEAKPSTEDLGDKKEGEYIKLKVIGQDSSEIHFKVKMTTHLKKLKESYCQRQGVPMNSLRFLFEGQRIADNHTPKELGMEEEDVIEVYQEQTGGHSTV
FAS-TE inh = blocks the thioesterase domain of human fatty acid synthase | P49327 | recombinant FAS-TE, OMFH fluorogenic substrate, fluorescence endpoint | inhibition, % at 15 µM | actives 0.67% (n = 360,000) | AID 602261;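 active = compounds whose normalised, plate-corrected inhibition of enzyme fluorescence in the single-dose primary screen is 50% or more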
LMPTP block = LMPTP (human) inhibition; P24666; recombinant LMPTP-A, OMFP fluorogenic substrate, fluorescence intensity; inhibition, % at 20 µM; actives 0.22% (n = 360,000); AID 651560;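 active = compounds that cut the enzyme signal by at least half of the control window in the single-dose screen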
Target sequence (P24666 whole entry, looked up): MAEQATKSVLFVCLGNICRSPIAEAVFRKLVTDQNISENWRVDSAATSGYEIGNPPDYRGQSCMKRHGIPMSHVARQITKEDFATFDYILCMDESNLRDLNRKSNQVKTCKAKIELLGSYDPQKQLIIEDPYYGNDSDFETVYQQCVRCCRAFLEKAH
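Test system – LMPTP-A phosphatase enzyme · Quantity – 0.625 nM LMPTP-A final · Reagent – OMFP substrate, 400 µM final · Dosing – one test concentration per compound, 20 µM, with 3% DMSO overall · Timing – 50 min enzyme reaction at room temperature, protected from light · Detection – fluorescence intensity · Controls – substrate-only low control, DMSO enzyme-plus-substrate high control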
STEP inh = inhibitors of human striatal-enriched phosphatase STEP | P54829 | actives 0.25% (n = 360,000) | AID 588621 | recombinant STEP, OMFP fluorogenic substrate, fluorescence | inhibition, % at 20 µM;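 active = inhibition at 20 µM, scaled per plate between control wells, above about 37%, limit read from the data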
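System: isolated STEP enzyme; schedule: 20 min enzyme reaction at room temperature, protected from light; medium: Bis-Tris buffer pH 6.0, 2.5 mM DTT, 0.005% Tween 20; signal: fluorescence, 480/540 nm; dosing: single compound dose of 20 µM, 1% DMSO final; also added: OMFP substrate, 25 µM final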
Scp1 inh = blocks human Scp-1 phosphatase activity; Q9GZU7; Recombinant Scp1, phosphopeptide, malachite green phosphate absorbance; inhibition, % at 20 µM; actives 0.88% (n = 340,000); AID 493091;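 active = inhibition above about 50% at 20 µM, limit read from the data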
Target sequence (Q9GZU7 76-261 limits assumed): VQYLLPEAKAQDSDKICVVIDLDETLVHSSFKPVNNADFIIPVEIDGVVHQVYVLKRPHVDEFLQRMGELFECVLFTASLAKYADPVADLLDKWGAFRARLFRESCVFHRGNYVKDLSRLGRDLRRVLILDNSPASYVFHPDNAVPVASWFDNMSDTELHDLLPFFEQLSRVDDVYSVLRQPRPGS
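Test system – truncated SCP-1 phosphatase (76-261aa) · Reagent – Phosphorylated 17-residue peptide substrate · Incubation – 45 min room-temperature reaction, 5 min colour, 30 min stabiliser · Detection – colorimetric phosphate reagent with accelerator and stabiliser, absorbance at 630 nm · Measure – % inhibition at 20 µM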
Scp1 confirm = confirmation of human Scp-1 phosphatase inhibitors. shares compounds with Scp1 inh. recombinant SCP-1 catalytic domain, phosphate release, malachite green absorbance. inhibition, % at 20 µM. actives 61% (n = 2,500)
Scp-1 MG ctr = interferes with malachite green readout, flagging false Scp-1 hits | Colorimetric interference counterscreen, malachite green absorbance 630 nm | shares compounds with Scp1 inh | apparent inhibition (interference), % at 20 µM | AID 540313 | 2,500 tested, under 10 active;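 note: compounds added after enzyme reaction finished so only phosphate colour detection is probed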
Scp-1 Tm shift = binds human Scp-1, shifting its melting temperature | shares compounds with Scp1 inh | Recombinant SCP1, Sypro Orange thermal shift Tm | thermal shift relative to vanadate control, % at 40 µM | actives 25% (n = 1,500) | AID 540329;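 active = substances whose mean melting-temperature shift, as a percentage of the reference inhibitor's shift, reaches about 5.3%, limit read from the data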
Of the large screens only hits and unclear results are named; the others gave an inactive call (follow-up assays come after a bar, where shown).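 Rule for the calls, unless noted: active = inhibition of at least 30% at 20 µM; inactive = the rest.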

Cc1cc(N2CCOCC2)ccc1/C=C1\NC(=O)N(CC(=O)Nc2ccccc2C)C1=O	none
O=c1[nH]n2c(=O)c3c([nH]c2c1N=Nc1cccc(Cl)c1)CCC3	Scp1 inh 77.7 | Scp1 confirm 59.5 | Scp-1 MG ctr inactive | Scp-1 Tm shift 27.3
COc1ccc(C(=O)NNC(=O)COC(=O)c2sccc2C)cc1	none
O=C(CSc1nc2sc3c(c2c(=O)n1-c1ccccc1)CCCC3)N/N=C/c1ccc(C(=O)O)cc1	Scp1 inh 51 | Scp1 confirm 38 | Scp-1 MG ctr inactive | Scp-1 Tm shift inactive
COc1ccc(OC)c(CN2C(=O)c3ccccc3C2c2nnnn2C2CCCC2)c1 (configuration not stated)	none (no result: STEP inh, Scp1 inh)
Cn1nnnc1SCC(=O)Nc1ccc2c(c1)OCO2	none
Cc1ccc(CNC(=O)c2ccc(CNc3c(N4CCCC4)c(=O)c3=O)cc2)cc1	none
O=C(O)C(Cc1cn[nH]n1)=NO	Scp1 inh 57.4 | Scp1 confirm inactive | Scp-1 MG ctr inactive
CCOC(=O)[C@]12CCCC=C1N(Cc1ccco1)C(=O)[C@H](CC(=O)NCCc1ccccc1OC)C2	none (no result: STEP inh, Scp1 inh)
CN(C)S(=O)(=O)c1ccc(NC(=O)Cc2ccc(S(=O)(=O)N3CCOCC3)s2)cc1	Scp1 inh 55 | Scp1 confirm 58 | Scp-1 MG ctr inactive | Scp-1 Tm shift inactive
Cc1cc(Cl)c(S(=O)(=O)N2CCCC2)cc1OCC(=O)NC1CCCCC1	none
Cc1ccc(C(=O)O)cc1-c1ccc(/C=C2/NC(=O)N(c3ccccc3)C2=O)o1	Scp1 inh 63.0 | Scp1 confirm 67.9 | Scp-1 MG ctr inactive | Scp-1 Tm shift 12.6
COc1cccc(/C=N/NC(=O)c2cc3c(OC)cccc3[nH]2)c1OC	none
Cc1cc(Cl)c(S(=O)(=O)NC(C(=O)O)c2ccccc2)cc1OCC(N)=O (configuration not stated)	Scp1 inh 68.8 | Scp1 confirm 44.0 | Scp-1 MG ctr inactive | Scp-1 Tm shift 18.3
CC(=O)NC1(C(F)(F)F)NC(=O)N(CCc2ccccc2)C1=O (configuration not stated)	SUMO1-SIM PPI 44
CC(=O)c1ccc(NC(=O)C2CCN(S(=O)(=O)c3cccc4cccnc34)CC2)cc1	Scp1 inh 63 | Scp1 confirm inactive | Scp-1 MG ctr inactive
COc1ccc(-c2cc(C(=O)Nc3cc(C)ccc3O)no2)cc1	none
CC(=O)c1sc(Nc2ccc3c(c2)OCO3)nc1C	none (no result: Scp1 inh)
Cn1nc(CC(=O)NC2CCCCCC2)c2ccccc2c1=O	Scp1 inh 76 | Scp1 confirm inactive | Scp-1 MG ctr inactive
CCCN(CCC)S(=O)(=O)c1ccc(NC(=O)Cc2cccs2)cc1	Scp1 inh 61 | Scp1 confirm 73 | Scp-1 MG ctr inactive | Scp-1 Tm shift inactive
CCCCNC(=O)c1nc(C2CCN(S(=O)(=O)c3ccc(C(F)(F)F)cc3)CC2)oc1-c1ccccc1	none (no result: FAS-TE inh, STEP inh, Scp1 inh)
CCCCN(C(=O)c1cc(S(=O)(=O)N2CCOCC2)ccc1N1CCOCC1)c1ccccc1	none (no result: Scp1 inh)
COC1=CC(C)C2CC3OC(O)CC4C(C)=C(OC)C(=O)C(C2(C)C1=O)C34C (configuration not stated)	none (no result: Scp1 inh)
O=S(=O)(Nc1cc2nc3ccccc3nc2n1Cc1ccccc1)c1ccc(Cl)cc1	SUMO1-SIM PPI 51
COc1cccc2cc(C(=O)Nc3ccc(F)cc3)c(=Nc3ccc(C(=O)O)cc3)oc12	Scp1 inh 102 | Scp1 confirm inactive | Scp-1 MG ctr inactive
CC(=O)Nc1ccc(-c2nnc(SCC(=O)n3c4c(c5ccccc53)CCCC4)n2C)cc1	Scp1 inh 84.1 | Scp1 confirm inactive | Scp-1 MG ctr inactive
Cc1cc(C(=O)O)ccc1-c1ccc(/C=C2\NC(=O)N(Cc3ccccc3Cl)C2=O)o1	Scp1 inh 64.9 | Scp1 confirm 74.6 | Scp-1 MG ctr inactive | Scp-1 Tm shift 9.3
CCn1cc(C(=O)O)c(=O)c2cnc(N3CCN(C(=S)NC(=O)c4ccc(OC)cc4)CC3)nc21	LMPTP block 65.3
NS(=O)(=O)c1ccc(CCNC(=O)CCS(=O)(=O)c2ccc(Br)cc2)cc1	SUMO1-SIM PPI 74.7, Scp1 inh 95.6 | Scp1 confirm 66.0 | Scp-1 MG ctr inactive | Scp-1 Tm shift inactive
COc1ccccc1NC(=O)c1ccc(S(=O)(=O)N(C)c2ccccc2OC)cc1	none
CC(CCc1ccccc1)NC(=O)CCNS(=O)(=O)c1ccccc1 (configuration not stated)	none
COc1ccc(S(=O)(=O)N2CCCCCC2)cc1NC(=O)c1ccccc1	none
NC(=O)c1ccsc1NC(=O)COC(=O)c1cnccn1	none
CCOC(=O)c1c(NC(=O)CSc2nnc(C)c(=O)[nH]2)sc2c1CCCC2	none
O=C(NC(=S)NNC(=O)c1ccccc1[N+](=O)[O-])c1ccc(Br)cc1	none
O=S(=O)(NCc1ccccc1)c1ccc(Cl)cc1	none
C/C(N)=C(/C#N)C(=O)CSc1nnc(Nc2ccccc2)s1	none
Cc1ccc(C(C)C)cc1NC(=O)Nc1ccc([N+](=O)[O-])cc1	none
O=C(N/N=C/c1ccc(OCc2ccccc2)cc1)c1ccncc1	none
CCCn1c2c(c(=N)c3c1CCC3)CCC2	none
CC/C(=C\C(=O)c1cccnc1)Nc1ccc(C)c(C)c1	Scp1 inh 53 | Scp1 confirm inactive | Scp-1 MG ctr inactive
COc1ccc(C=O)cc1COc1ccc([N+](=O)[O-])c(C)c1	none
O=C(Nc1ccc(O)c(-c2nc3ccccc3s2)c1)C1=COCCO1	none
Oc1c(Br)cc(/C=N/n2c(-c3ccccc3)n[nH]c2=S)c(O)c1Br	Scp1 inh 78.7 | Scp1 confirm 88.3 | Scp-1 MG ctr inactive | Scp-1 Tm shift inactive
COc1ccc(/C=C/c2ccc3ccccc3[n+]2C)cc1OC	Scp1 inh 99.1 | Scp1 confirm inactive | Scp-1 MG ctr inactive
O=C(CC1SC(N2CCOCC2)=NC1=O)Nc1cccc(C(F)(F)F)c1 (configuration not stated)	none
